Measured values: EPA's CvTdb concentration-time database
Several values for one entry are separate records, joined by “and”; a condition that tells them apart may be missing. Equal entries are not always repeated.

Legend:
rat [1] = assay: concentration in blood after dosing
rat [2] = assay: concentration in blood after dosing; conditions: dosed: benzene, 40000 ppm, dermal, duration: 4 hr, male, F344
rat [3] = assay: concentration in blood after dosing; conditions: dosed: benzene, 40000 ppm, dermal, duration: 4 hr, male, F344; remark: listed apart in the source
rat [4] = assay: concentration in blood after dosing; conditions: dosed: benzene, 40000 ppm, dermal, duration: 4 hr, male, F344; remark: listed apart in the source
rat [5] = assay: concentration in blood after dosing; conditions: dosed: benzene, 40000 ppm, dermal, duration: 4 hr, male, F344; remark: listed apart in the source
rat [6] = assay: concentration in adipose after dosing; conditions: male
rat [7] = assay: concentration in skin after dosing; conditions: dosed: benzo(a)pyrene, 40 umol/kg, iv, male, Sprague Dawley
rat [8] = assay: concentration in lung after dosing; conditions: dosed: benzo(a)pyrene, 40 umol/kg, iv, male, Sprague Dawley
rat [9] = assay: concentration in feces after dosing; conditions: dosed: benzo(a)pyrene, 40 umol/kg, iv, male, Sprague Dawley
rat [10] = assay: concentration in liver after dosing; conditions: dosed: benzo(a)pyrene, 40 umol/kg, iv, male, Sprague Dawley
rat [11] = assay: concentration in kidney after dosing; conditions: dosed: benzo(a)pyrene, 40 umol/kg, iv, male, Sprague Dawley
rat [12] = assay: concentration in blood after dosing (% dose/mL); conditions: dosed: benzo(a)pyrene, 117 nmol, iv, male, Sprague Dawley
human = assay: concentration in blood after dosing; conditions: dosed: chlorobenzene, 10 ppm, inhalation, duration: 8 hr
Summary of the method: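 A PubMed search, classifier screening and manual review identified published in vivo toxicokinetic studies, which together with two structured collections supplied concentration-versus-time and amount-versus-time points. Points were mostly digitised from plot screenshots with WebPlotDigitizer, otherwise copied from tables. Dose, route, subject details and medium were hand-curated from each paper, and sampling and analytical methods are those of the sources, often unreported.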

COc1ccccc1N=Nc1c(O)ccc2ccccc12 [Solvent red1]
rat [1], dosed: Solvent red1, 20 mg/kg, oral, Sprague Dawley
Conditions | concentration in blood [ng/mL]
0.2399 h | 122
0.4077 h | 341
0.7668 h | 990
1.067 h | 510
1.606 h | 274
2.085 h | 139
2.561 h | 90.5
3.615 h | 46.4
4.567 h | 15.8
5.518 h | 10.3
7.58 h | 8.35
9.583 h | 4.6
13.09 h | 4.34
18.04 h | 1.27
24.03 h | 0.824
251 s | 2.62

c1ccccc1 [benzene]
concentration in blood [ng/mL]
Conditions | 0.5 h | 1 h | 2 h | 3 h | 4 h
rat [2] | 8340 | 10300 | 13100 | 12300 | 11500
rat [3] | 7850 | 8900 | 10100 | 10700 | 11400
rat [4] | 7670 | 8220 | 9710 | 10600 | 11100
rat [5] | 10000 | 9650 | 9690 | 12300 | 10200

rat [1], dosed: benzene, 40000 ppm, dermal, duration: 4 hr, male, F344
Conditions | concentration in blood [ng/mL]
0.5 h | 7380
1 h | 8530
2 h | 8050
3 h | 10400
4 h | 11700

rat [6], dosed: benzene, 190 ppm, inhalation, duration: 6 hr, Fisher
Conditions | concentration in adipose [ng/mL]
0.4898 h | 7580
0.99 h | 19500
1.49 h | 27500
1.989 h | 34600
3.993 h | 106000
5.974 h | 159000
6.485 h | 181000
6.98 h | 142000
7.478 h | 126000
8.014 h | 95900
8.509 h | 63800
8.999 h | 70400
10 h | 41500
11.99 h | 13400
15 h | 8140

c1ccc2c(c1)cc1ccc3cccc4ccc2c1c34 [benzo(a)pyrene]
Conditions | concentration in blood | concentration in feces [µmol/kg] | concentration in kidney [µmol/kg] | concentration in liver [µmol/kg] | concentration in lung [µmol/kg] | concentration in skin [µmol/kg]
rat [7], 2 h | – | – | – | – | – | 7.56
rat [7], 4 h | – | – | – | – | – | 2.74
rat [7], 8 h | – | – | – | – | – | 1.7
rat [7], 16 h | – | – | – | – | – | 0.783
rat [7], 24 h | – | – | – | – | – | 0.102
rat [7], 33 h | – | – | – | – | – | 0.0296
rat [7], 48 h | – | – | – | – | – | 0.0205
rat [7], 72 h | – | – | – | – | – | 0.018
rat [8], 2 h | – | – | – | – | 17 | –
rat [8], 4 h | – | – | – | – | 10.2 | –
rat [8], 8 h | – | – | – | – | 17.6 | –
rat [8], 16 h | – | – | – | – | 16.9 | –
rat [8], 24 h | – | – | – | – | 8.02 | –
rat [8], 33 h | – | – | – | – | 11.2 | –
rat [8], 48 h | – | – | – | – | 7.35 | –
rat [8], 72 h | – | – | – | – | 5.18 | –
rat [9], 2 h | – | 0.0005 | – | – | – | –
rat [9], 4 h | – | 0.002 | – | – | – | –
rat [9], 8 h | – | 0.0127 | – | – | – | –
rat [9], 16 h | – | 0.0779 | – | – | – | –
rat [9], 24 h | – | 0.351 | – | – | – | –
rat [9], 33 h | – | 0.382 | – | – | – | –
rat [9], 48 h | – | 0.354 | – | – | – | –
rat [9], 72 h | – | 0.397 | – | – | – | –
rat [10], 2 h | – | – | – | 2.31 | – | –
rat [10], 4 h | – | – | – | 1.91 | – | –
rat [10], 8 h | – | – | – | 1.79 | – | –
rat [10], 16 h | – | – | – | 0.574 | – | –
rat [10], 24 h | – | – | – | 0.21 | – | –
rat [10], 33 h | – | – | – | 0.165 | – | –
rat [10], 48 h | – | – | – | 0.0546 | – | –
rat [10], 72 h | – | – | – | 0.0254 | – | –
rat [11], 2 h | – | – | 0.53 | – | – | –
rat [11], 4 h | – | – | 0.145 | – | – | –
rat [11], 8 h | – | – | 0.164 | – | – | –
rat [11], 16 h | – | – | 0.0435 | – | – | –
rat [11], 24 h | – | – | 0.0127 | – | – | –
rat [11], 33 h | – | – | 0.008 | – | – | –
rat [11], 48 h | – | – | 0.004 | – | – | –
rat [11], 72 h | – | – | 0.001 | – | – | –
rat [12], 0.3233 h | 0.081 | – | – | – | – | –
rat [12], 0.4938 h | 0.0586 | – | – | – | – | –
rat [12], 0.7433 h | 0.0404 | – | – | – | – | –
rat [12], 0.9867 h | 0.0307 | – | – | – | – | –
rat [12], 1.736 h | 0.012 | – | – | – | – | –
rat [12], 2.474 h | 0.00662 | – | – | – | – | –
rat [12], 3.463 h | 0.00438 | – | – | – | – | –
rat [12], 3.977 h | 0.00384 | – | – | – | – | –
rat [12], 4.987 h | 0.00267 | – | – | – | – | –
rat [12], 55 s | 0.859 | – | – | – | – | –
rat [12], 206 s | 0.278 | – | – | – | – | –

rat [1], dosed: benzo(a)pyrene, 40 umol/kg, iv, male, Sprague Dawley
Conditions | concentration in blood [µmol/kg]
2 h | 0.422
4 h | 0.118
8 h | 0.076
16 h | 0.0274
24 h | 0.0156
33 h | 0.0066
48 h | 0.005
72 h | 0.0024

rat [6], dosed: benzo(a)pyrene, 40 umol/kg, iv, Sprague Dawley
Conditions | concentration in adipose [µmol/kg]
2 h | 2.47
4 h | 1.4
8 h | 3.23
16 h | 3.19
24 h | 2.11
33 h | 2.4
48 h | 1.27
72 h | 0.663

Clc1ccccc1 [chlorobenzene]
human
Conditions | concentration in blood
8.065 h | 182 ng/mL
8.199 h | 192 ng/mL and 167 ng/mL and 100 ng/mL
8.252 h | 145 ng/mL
8.284 h | 200 ng/mL
8.434 h | 120 ng/mL
8.451 h | 158 ng/mL
8.532 h | 65.3 ng/mL
8.536 h | 158 ng/mL and 140 ng/mL
8.617 h | 112 ng/mL
8.633 h | 109 ng/mL
8.82 h | 107 ng/mL
8.872 h | 128 ng/mL and 140 ng/mL and 51.8 ng/mL
9.018 h | 102 ng/mL
9.124 h | 119 ng/mL
9.201 h | 49.6 ng/mL and 92.9 ng/mL
9.205 h | 119 ng/mL
9.387 h | 98.1 ng/mL
9.533 h | 78.8 ng/mL and 44.2 ng/mL
9.537 h | 108 ng/mL
9.582 h | 100 ng/mL
9.87 h | 96 ng/mL and 69.7 ng/mL and 42.1 ng/mL
10.2 h | 40.5 ng/mL and 77.5 ng/mL and 91.3 ng/mL
10.53 h | 50.2 ng/mL and 63.4 ng/mL and 71.5 ng/mL
10.86 h | 41.7 ng/mL
10.87 h | 58.7 ng/mL and 66.2 ng/mL
11.2 h | 60.9 ng/mL
